# Results: ChEMBL document CHEMBL3774328, “Optimization by Molecular Fine Tuning of Dihydro-β-agarofuran Sesquiterpenoids as Reversers of P-Glycoprotein-Mediated Multidrug Resistance” (J Med Chem, 2016)
# Assays:
# [1] = target: T1, ATP-dependent translocase ABCB1 (Homo sapiens, UniProt P08183); assay: Inhibition of human MDR1 expressed in mouse NIH/3T3 cells assessed as daunomycin retention at 10 uM incubated for 30 mins by flow cytometry; type: cell-based; set-up: scale not given: the % may be the effect or the level left; conditions: nih3t3, 0.5 h
# Summary of the method: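 DNM retention by flow cytometry. MDR1-G185 NIH-3T3 cells in log phase were seeded 24 h before at 10^5 cells/well. They were incubated 30 min at 37 °C in DMEM + 10% iFBS with DNM (2 μM), with or without compound (10 μM). Cells were then washed twice in ice-cold PBS, trypsinized and read immediately for single-cell fluorescence.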
# [2] = Intrinsic cytotoxicity against mouse NIH/3T3 cells by MTT assay; type: cell-based, NIH3T3
# Summary of the method: (§1)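 Intrinsic cytotoxicity was measured by MTT in parental NIH-3T3 and MDR1-G185 cells. CC50 came from a four-parameter logistic fit. The top tested concentration was 60 μM, limited by DMSO toxicity, and growth at 60 μM is given as % of untreated control. Mean ± SD of three independent experiments in duplicate.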
# [3] = Intrinsic cytotoxicity against mouse NIH/3T3 cells transfected with human MDR1 by MTT assay; type: ADME, cell-based, NIH3T3; summary of the method: as §1
# [4] = Intrinsic cytotoxicity against mouse NIH/3T3 cells assessed as cell growth at 60 uM by MTT assay; type: cell-based, NIH3T3; conditions: read-out: Activity; summary of the method: as §1
# [5] = target: T1, ATP-dependent translocase ABCB1; assay: Inhibition of human MDR1 expressed in mouse NIH/3T3 cells assessed as inhibition of daunomycin efflux incubated for 30 mins by flow cytometry; type: cell-based, NIH3T3
# Summary of the method: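 Ki for DNM efflux. MDR1-G185 NIH-3T3 cells were incubated 30 min at 37 °C with DNM (2 μM) and varying compound concentrations, then read by flow cytometry. Fluorescence was converted to % P-gp inhibition, normalized to cells treated with 5 mM sodium orthovanadate (100%). Ki was fitted from I = (Imax × S)/(Ki + S). Mean ± SD of three independent experiments in triplicate.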
# [6] = target: T1, ATP-dependent translocase ABCB1; assay: Inhibition of human MDR1 expressed in mouse NIH/3T3 cells assessed as reduction in vinblastine IC50 at 10 uM by MTT assay; type: cell-based; conditions: nih3t3, 10 µM
# Summary of the method: (§2)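 Parental NIH-3T3 and MDR1-G185 cells were grown in DMEM with 10% iFBS. They were exposed to increasing DNM or VLB (up to 500 ng/mL) with or without compound at fixed 1, 3 or 10 μM. Growth was read by MTT, and IC50 came from a four-parameter logistic fit. Reversal index = IC50 without compound / IC50 with compound in MDR1 cells. Mean ± SD of two independent experiments in triplicate.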
# [7] = target: T1, ATP-dependent translocase ABCB1; assay: Inhibition of human MDR1 expressed in mouse NIH/3T3 cells assessed as reduction in daunomycin IC50 at 10 uM by MTT assay; type: cell-based; conditions: nih3t3, 10 µM; summary of the method: as §2
# [8] = target: T1, ATP-dependent translocase ABCB1; assay: Inhibition of human MDR1 expressed in mouse NIH/3T3 cells assessed as reduction in daunomycin IC50 at 1 uM by MTT assay; type: cell-based; conditions: nih3t3, 1 µM
# Summary of the method: as §2, with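 “fit.” for “fit. Reversal index = IC50 without compound / IC50 with compound in MDR1 cells.”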
# [9] = target: T1, ATP-dependent translocase ABCB1; assay: Inhibition of human MDR1 expressed in mouse NIH/3T3 cells assessed as reduction in daunomycin IC50 at 3 uM by MTT assay; type: cell-based; conditions: nih3t3, 3 µM; summary of the method: as §2
# [10] = target: T1, ATP-dependent translocase ABCB1; assay: Inhibition of human MDR1 expressed in mouse NIH/3T3 cells assessed as reduction in vinblastine IC50 at 1 uM by MTT assay; type: cell-based; conditions: nih3t3, 1 µM; summary of the method: as §2
# [11] = target: T1, ATP-dependent translocase ABCB1; assay: Inhibition of human MDR1 expressed in mouse NIH/3T3 cells assessed as reduction in vinblastine IC50 at 3 uM by MTT assay; type: cell-based; conditions: nih3t3, 3 µM; summary of the method: as §2
# T1 sequence (P08183 whole entry): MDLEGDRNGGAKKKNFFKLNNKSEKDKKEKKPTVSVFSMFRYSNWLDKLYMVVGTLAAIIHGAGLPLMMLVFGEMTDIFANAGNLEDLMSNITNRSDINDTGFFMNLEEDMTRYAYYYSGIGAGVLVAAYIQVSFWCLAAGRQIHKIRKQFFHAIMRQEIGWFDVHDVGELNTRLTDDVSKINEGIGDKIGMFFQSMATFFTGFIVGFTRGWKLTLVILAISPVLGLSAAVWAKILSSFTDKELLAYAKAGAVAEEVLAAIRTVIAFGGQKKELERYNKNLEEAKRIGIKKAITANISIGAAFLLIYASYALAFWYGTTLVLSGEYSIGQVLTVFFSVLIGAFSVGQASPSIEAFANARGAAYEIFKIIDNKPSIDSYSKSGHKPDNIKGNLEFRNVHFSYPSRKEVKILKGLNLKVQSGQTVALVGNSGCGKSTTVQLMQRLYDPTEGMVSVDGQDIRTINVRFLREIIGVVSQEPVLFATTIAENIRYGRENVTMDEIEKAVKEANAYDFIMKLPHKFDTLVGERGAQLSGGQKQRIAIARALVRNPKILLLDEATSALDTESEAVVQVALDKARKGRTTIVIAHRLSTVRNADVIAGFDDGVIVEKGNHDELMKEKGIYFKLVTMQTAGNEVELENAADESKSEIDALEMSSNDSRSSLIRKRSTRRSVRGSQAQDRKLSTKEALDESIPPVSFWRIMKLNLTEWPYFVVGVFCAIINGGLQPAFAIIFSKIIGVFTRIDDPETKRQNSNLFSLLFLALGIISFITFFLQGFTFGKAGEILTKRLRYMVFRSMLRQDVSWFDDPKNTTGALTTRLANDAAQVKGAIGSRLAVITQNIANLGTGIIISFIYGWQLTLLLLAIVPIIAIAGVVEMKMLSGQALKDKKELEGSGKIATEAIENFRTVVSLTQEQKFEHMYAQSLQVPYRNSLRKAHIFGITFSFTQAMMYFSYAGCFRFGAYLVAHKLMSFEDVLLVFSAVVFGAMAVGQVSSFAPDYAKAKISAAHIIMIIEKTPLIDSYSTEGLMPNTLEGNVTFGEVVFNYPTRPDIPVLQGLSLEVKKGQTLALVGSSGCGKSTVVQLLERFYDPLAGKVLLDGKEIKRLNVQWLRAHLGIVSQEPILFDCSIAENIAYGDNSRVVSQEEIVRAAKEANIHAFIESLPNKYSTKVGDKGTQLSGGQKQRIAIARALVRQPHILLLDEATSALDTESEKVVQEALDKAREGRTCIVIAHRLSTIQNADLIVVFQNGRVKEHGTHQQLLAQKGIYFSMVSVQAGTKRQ
SMILES,Activity [1] [%],CC50 [2] [µM],CC50 [3] [µM],viability at 60 µM [4] [%],Ki [5] [µM],fold change (FC) [6],fold change (FC) [7],fold change (FC) [8],fold change (FC) [9],fold change (FC) [10],fold change (FC) [11]
C=C1CC[C@H](OC(C)=O)[C@@]2(C)[C@@H](OC(=O)c3ccccc3)[C@@H](OC(=O)/C=C/c3ccccc3)[C@@H]3[C@@H](OC(=O)CCl)[C@]12OC3(C)C,66,–,–,–,–,–,–,–,–,–,–
CC(=O)O[C@H]1CC[C@@H](C)[C@]23OC(C)(C)[C@H]([C@H](OC(=O)CCc4ccccc4)[C@H](OC(=O)c4ccccc4)[C@]12C)[C@H]3O,–,> 60,14.2,72.3,0.4,–,–,–,–,–,–
CC(=O)O[C@H]1CC[C@](C)(O)[C@]23OC(C)(C)[C@H]([C@H](OC(=O)/C=C\c4ccccc4)[C@H](OC(=O)c4ccccc4)[C@]12C)[C@H]3OC(C)=O,–,12,22.9,–,–,77,30.3,7,24,12.1,19.7
CC(=O)O[C@H]1CC[C@](C)(O)[C@]23OC(C)(C)[C@H]([C@H](OC(=O)/C=C/c4ccccc4)[C@H](OC(=O)c4ccccc4)[C@]12C)[C@H]3OC(=O)CBr,–,8.6,5.7,–,0.31,–,–,–,–,–,–
C=C1CC[C@H](OC(C)=O)[C@@]2(C)[C@@H](OC(=O)c3ccccc3)[C@@H](OC(=O)/C=C/c3ccccc3)[C@@H]3[C@@H](OS(C)(=O)=O)[C@]12OC3(C)C,66,–,–,–,–,–,–,–,–,–,–
CC(=O)O[C@H]1CC[C@](C)(O)[C@]23OC(C)(C)[C@H]([C@H](OC(=O)/C=C/c4ccccc4)[C@H](OC(=O)c4ccccc4)[C@]12C)[C@H]3OC(=O)CCC(=O)OC1CCCCC1O (stereo partly specified),–,24.3,19.9,–,0.46,107.8,12.8,3.9,11,9.9,40.3
CC(=O)O[C@H]1CC[C@](C)(OC(=O)CN2CCOCC2)[C@]23OC(C)(C)[C@H]([C@H](OC(=O)/C=C/c4ccccc4)[C@H](OC(=O)c4ccccc4)[C@]12C)[C@H]3OC(C)=O,–,36.2,33.1,–,0.31,173.4,16.1,5.7,10.9,21.1,49.6
CCC(C)C(=O)O[C@@H]1[C@H]2[C@H](OC(=O)/C=C/c3ccccc3)[C@H](OC(=O)c3ccccc3)[C@]3(C)[C@@H](OC(C)=O)CC[C@](C)(O)[C@@]13OC2(C)C (stereo partly specified),–,> 60,13.2,57.3,0.41,–,–,–,–,–,–
COC(=O)CCC(=O)O[C@@H]1[C@H]2[C@H](OC(=O)/C=C/c3ccccc3)[C@H](OC(=O)c3ccccc3)[C@]3(C)[C@@H](OC(C)=O)CC[C@](C)(O)[C@@]13OC2(C)C,–,36.4,17.6,–,0.23,–,–,–,–,–,–
CCCC(=O)O[C@@H]1[C@H]2[C@H](OC(=O)/C=C/c3ccccc3)[C@H](OC(=O)c3ccccc3)[C@]3(C)[C@@H](OC(C)=O)CC[C@](C)(O)[C@@]13OC2(C)C,–,44.9,18.3,–,0.32,–,–,–,–,–,–
CC(=O)O[C@H]1CC[C@](C)(O)[C@]23OC(C)(C)[C@H]([C@H](OC(=O)/C=C/c4ccccc4)[C@H](OC(=O)c4ccccc4)[C@]12C)[C@H]3OC(=O)C1CC1,–,50.3,11.2,–,0.24,–,–,–,–,–,–
CC(=O)O[C@H]1CC[C@](C)(O)[C@]23OC(C)(C)[C@H]([C@H](OC(=O)/C=C/c4ccccc4)[C@H](OC(=O)c4ccccc4)[C@]12C)[C@H]3OC(=O)c1ccccc1,–,> 60,30.6,64.1,0.5,126.2,17.5,6.2,10.1,13.9,33.6
C=C1CC[C@H](OC(C)=O)[C@@]2(C)[C@@H](OC(=O)c3ccccc3)[C@@H](OC(=O)/C=C/c3ccccc3)[C@@H]3[C@@H](O)[C@]12OC3(C)C,66,–,–,–,–,–,–,–,–,–,–
CC(=O)O[C@H]1CC[C@](C)(O)[C@]23OC(C)(C)[C@H]([C@H](OC(=O)/C=C/c4ccccc4)[C@H](OC(=O)c4ccccc4)[C@]12C)[C@H]3OC(=O)CCC(=O)OCCO,–,27.7,29.2,–,0.5,145.9,10.6,2.6,7.5,6.5,26.8
CC(=O)O[C@H]1CC[C@](C)(O)[C@]23OC(C)(C)[C@H]([C@H](OC(=O)/C=C/c4ccccc4)[C@H](OC(=O)c4ccccc4)[C@]12C)[C@H]3OC(=O)CCl,83,7.4,5.3,–,1.52,–,–,–,–,–,–
CC(=O)O[C@H]1CC[C@](C)(O)[C@]23OC(C)(C)[C@H]([C@H](OC(=O)/C=C\c4ccccc4)[C@H](OC(=O)c4ccccc4)[C@]12C)[C@H]3OC(=O)c1cnccn1,–,> 60,31.2,68.3,0.42,39.6,9,3.2,5.2,5.2,18.7
CC(=O)O[C@H]1CC[C@](C)(Cl)[C@]23OC(C)(C)[C@H]([C@H](OC(=O)/C=C/c4ccccc4)[C@H](OC(=O)c4ccccc4)[C@]12C)[C@H]3Cl,–,43.7,31.4,–,1.34,113.9,14.8,5.2,12.9,11.6,33
CCOC(=O)CCC(=O)O[C@@H]1[C@H]2[C@H](OC(=O)/C=C/c3ccccc3)[C@H](OC(=O)c3ccccc3)[C@]3(C)[C@@H](OC(C)=O)CC[C@](C)(O)[C@@]13OC2(C)C,–,58.9,15.3,–,0.26,–,–,–,–,–,–
CC(=O)O[C@H]1CC[C@](C)(O)[C@@]23OC(C)(C)[C@@H](C2=O)[C@H](OC(=O)/C=C/c2ccccc2)[C@H](OC(=O)c2ccccc2)[C@]13C,–,18.9,34.8,–,0.63,106.3,15.9,5.2,10.4,11.6,29.4
CC(=O)O[C@H]1CC[C@](C)(O)[C@]23OC(C)(C)[C@H]([C@H](OC(=O)CCc4ccccc4)[C@H](OC(=O)c4ccccc4)[C@]12C)[C@H]3O,–,25.4,30.3,–,0.47,43.8,11.6,3.3,8.1,11.1,23.6
COC(=O)CCCC(=O)O[C@@H]1[C@H]2[C@H](OC(=O)/C=C/c3ccccc3)[C@H](OC(=O)c3ccccc3)[C@]3(C)[C@@H](OC(C)=O)CC[C@](C)(O)[C@@]13OC2(C)C,–,> 60,28.2,71.3,0.61,103.6,15.9,6,12.3,7.5,37.7
CC(=O)O[C@H]1CC[C@](C)(O)[C@]23OC(C)(C)[C@H]([C@H](OC(=O)/C=C\c4ccccc4)[C@H](OC(=O)c4ccccc4)[C@]12C)[C@H]3OC(=O)c1ccccc1,–,27.2,25.9,–,0.25,59.5,14.7,4.1,14.5,15.5,30.1
